The results in this text go back to ChEMBL document CHEMBL1126688, “Interphenylene 7-oxabicyclo[2.2.1]heptane oxazoles. Highly potent, selective, and long-acting thromboxane A2 receptor antagonists” (J Med Chem, 1993).

Each structure is given as a SMILES string.

A short description of data set [1]: Partition coefficient (logP). The format is physicochemical. Particulars: octanol/water. An outline of the steps:
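log P came from reversed-phase TLC Rm values on C18 plates. Eluent was acetone in 0.5 M aqueous KBr, buffered with 0.25 N triethylammonium phosphate to pH 7.3. Values were converted with a calibration curve built from shake-flask partition coefficients (pH 7.0) of seven oxabicycloheptane compounds spanning a range of lipophilicities.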

The species entered for data set [2] is Homo sapiens. The data set can be described thus: Inhibitory activity against platelet aggregation, induced by U-46619 in human platelet rich plasma. In kind it is functional. An outline of the steps:
(§1)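 Human platelet-rich plasma. Aggregation was induced by exogenous arachidonic acid or by the TxA2 mimetic U-46,619, each at a single fixed agonist level. I50 was taken as the antagonist concentration giving 50% inhibition of aggregation.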

For data set [3], the species on record is Homo sapiens. The data set can be described thus: Inhibitory activity against platelet aggregation, induced by arachidonic acid in human platelet rich plasma. The format is functional. An outline of the steps:
as §1

A further data set concerns the target T1, Thromboxane A2 receptor (Homo sapiens, UniProt P21731).
T1 sequence (P21731 whole entry): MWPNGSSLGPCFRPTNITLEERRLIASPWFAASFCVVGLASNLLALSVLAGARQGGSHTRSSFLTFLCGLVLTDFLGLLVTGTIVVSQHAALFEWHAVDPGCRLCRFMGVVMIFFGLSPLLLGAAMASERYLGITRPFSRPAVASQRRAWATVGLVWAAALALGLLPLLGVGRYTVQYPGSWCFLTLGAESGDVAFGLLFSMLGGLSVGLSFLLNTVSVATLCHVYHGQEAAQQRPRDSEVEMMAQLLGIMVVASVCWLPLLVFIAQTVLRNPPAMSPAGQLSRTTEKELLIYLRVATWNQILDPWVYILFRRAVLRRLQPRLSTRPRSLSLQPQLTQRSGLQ
The data set can be described thus: Inhibitory binding activity against TXA2 receptor in human platelet membrane, using [3H]-SQ 29548 as the radioligand. The procedure, abridged: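 Competition binding of [3H]-SQ 29,548 to TxA2 receptors in human platelet membranes, measured as inhibition of specific binding. Kd (inhibition constant) was calculated from each compound's I50 value. A slope factor is also reported.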

Data set [4] deals with Mus musculus. The data set can be described thus: In vivo duration of action required to prevent death in mice, after i.v. administration of U-46619 (2 mg/kg) at 0.2 mg/kg p.o. Particulars: po.
Data set [5] has as its system Mus musculus. In words: In vivo duration of action required to prevent death in mice, after iv administration of U-46619 (2 mg/kg) at 10 mg/kg po administration of compound.

The term logP denotes the decadic logarithm of the partition coefficient of the neutral form, usually between octanol and water. A high value points to higher lipophilicity. What is called Kd is the free concentration of one partner at which half of the binding sites on the other are occupied at equilibrium, for simple one-to-one binding. Low readings indicate tighter binding, high ones weaker binding. Consider `O=C(O)CCc1ccccc1CC1C2CCC(O2)C1c1nc(C(=O)NCCc2ccc(Cl)cc2)co1` (stereo not drawn), for which the logP in data set [1] worked out at 1.55. The IC50 in the data set filed under Homo sapiens [2] (read-out: I50) was found to be 14 nM; in the data set listed under Homo sapiens [3] (read-out: I50), 4 nM. Further, on Thromboxane A2 receptor, binding was put at a Kd of 1.3 nM. Further, the T50 with Mus musculus [4] stood at 22.7 h; with Mus musculus [5], 38.7 h.

`CC(C)(C)NC(=O)c1coc(C2C3CCC(O3)C2Cc2ccccc2CCC(=O)O)n1` (stereo not drawn) came in with a logP in data set [1] of -0.02. The IC50 in the data set filed under Homo sapiens [2] (read-out: I50) was 61 nM; in the data set listed under Homo sapiens [3] (read-out: I50), 12 nM. The affinity on Thromboxane A2 receptor, expressed as Kd, was 19 nM. Moreover, the T50 in the data set with Mus musculus [4] came out at 7.4 h.

`O=C(O)CCc1ccccc1CC1C2CCC(O2)C1c1nc(C(=O)NCCCCc2ccc(F)cc2)co1` (stereo not drawn) registered a logP in data set [1] of 2.17. In addition, the IC50 in the data set listed under Homo sapiens [2] (read-out: I50) amounted to 11 nM; in the data set filed under Homo sapiens [3] (read-out: I50), 4 nM. On Thromboxane A2 receptor, this compound showed a Kd of 3.9 nM. The compound also yielded a T50 with Mus musculus [4] of 22.5 h.

For `CCCCCCCNC(=O)c1coc(C2C3CCC(O3)C2Cc2ccccc2CCC(=O)O)n1` (stereo not drawn), the logP in data set [1] was found to be 2.88. The compound further displayed a Kd on Thromboxane A2 receptor of 0.2 nM. For the same compound, the T50 is 9.5 h with Mus musculus [4] and 27.4 h in the data set with Mus musculus [5].

The compound `O=C(O)CCc1ccccc1CC1C2CCC(O2)C1c1nc(C(=O)NCCCCC2CCCCC2)co1` (stereo not drawn) returned a lipophilicity (logP) in data set [1] of 3.93. The T50 in the data set on Mus musculus [4] amounted to 22.5 h; in the data set on Mus musculus [5], 49.6 h.

With `CC(C)(C)CCNC(=O)c1coc(C2C3CCC(O3)C2Cc2ccccc2CCC(=O)O)n1` (stereo not drawn), in data set [1], the logP was 1.23. Further, the IC50 stood at 28 nM in the data set filed under Homo sapiens [2] (read-out: I50) and 8 nM in the data set listed under Homo sapiens [3] (read-out: I50). Moreover, the Kd on Thromboxane A2 receptor stood at 2.9 nM. The compound also gave a T50 in the data set with Mus musculus [4] of 13.5 h.

In turn, `C#CCCCCCNC(=O)c1coc(C2C3CCC(O3)C2Cc2ccccc2CCC(=O)O)n1` (stereo not drawn) gave a logP in data set [1] of 0.87. Besides, the IC50 is 31 nM in the data set listed under Homo sapiens [2] (read-out: I 50) and 14 nM in the data set listed under Homo sapiens [3] (read-out: I 50). Further, the Kd at Thromboxane A2 receptor came to 4.7 nM. Moreover, in the data set with Mus musculus [4], the T50 was 11.1 h.

The compound `CCCCCNC(=O)c1coc(C2C3CCC(O3)C2Cc2ccccc2CCC(=O)O)n1` (stereo not drawn) [BMS-180291] yielded a logP in data set [1] of 1.61. Also, the IC50 in the data set filed under Homo sapiens [2] (read-out: I50) was determined as 21 nM. Moreover, on Thromboxane A2 receptor, binding was put at a Kd of 4 nM. In addition, the T50 in the data set on Mus musculus [4] was determined as 14.4 h; in the data set with Mus musculus [5] it was 29.4 h.
